Activity calls are given as the source filed them. The rule behind the calls is not given here.
Assays:
[1] = molecular target: T1, Protein cereblon/Induced myeloid leukemia cell differentiation protein Mcl-1 (Homo sapiens) (UniProt Q07820+Q96SW2); assay: Protac activity at Cereblon/MCL1 in human OPM2 cells assessed as protein abundance at 100 nM after 48 hrs by immunoblot analysis relative to control; assay type: cell-based
Outline: (§1)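 OPM2 multiple myeloma cells, wild type or CRBN-knockout, were treated for 48 h with degrader or DMSO vehicle. MCL1 long and short isoforms were detected by immunoblot and levels compared with DMSO controls.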

[2] = molecular target: T2, Induced myeloid leukemia cell differentiation protein Mcl-1 (Homo sapiens, UniProt Q07820); assay: Induction of MCL1 long isoform degradation in CRBN-/- human OPM2 cells assessed as protein abundance at 300 nM pre-incubated for 72 hrs followed by cycloheximide addition and measured after 120 mins by immunoblot analysis (reference value: 37%); assay type: cell-based
Outline: (§2)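 Cycloheximide chase: cells were treated for 72 h with DMSO or degrader, with cycloheximide added for the final 30, 60 or 120 min. OPM2 and MM1.S cells were used, and wild-type OPM2 was compared with OPM2 CRBN-/- at 60 and 120 min. MCL1 was detected by immunoblot.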

[3] = molecular target: T2, Induced myeloid leukemia cell differentiation protein Mcl-1; assay: Induction of MCL1 short isoform degradation in CRBN-/- human OPM2 cells assessed as protein abundance at 300 nM pre-incubated for 72 hrs followed by cycloheximide addition and measured after 60 mins by immunoblot analysis (reference value: 57%); assay type: cell-based; outline: as §2
[4] = molecular target: T1, Protein cereblon/Induced myeloid leukemia cell differentiation protein Mcl-1 (Homo sapiens); assay: Protac activity at Cereblon/MCL1 short isoform in human MM1S cells assessed as MCL1 short isoform level at 300 nM pre-incubated for 72 hrs followed by cycloheximide addition and measured after 30 mins by immunoblot analysis (reference value: 100%); assay type: cell-based; outline: as §2
[5] = molecular target: T1, Protein cereblon/Induced myeloid leukemia cell differentiation protein Mcl-1 (Homo sapiens); assay: Protac activity at Cereblon/MCL1 short isoform in wild type human OPM2 cells assessed as MCL1 short isoform abundance at 100 nM after 48 hrs by immunoblot analysis relative to control; assay type: cell-based
Outline: (§3)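 OPM2 wild-type cells, run alongside the CRBN-/- line, were treated for 48 h with compound or DMSO. The MCL1 long and short isoforms were then measured by immunoblot against the DMSO control.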

[6] = molecular target: T1, Protein cereblon/Induced myeloid leukemia cell differentiation protein Mcl-1 (Homo sapiens); assay: Protac activity at Cereblon/MCL1 short isoform in wild type human OPM2 cells assessed as MCL1 short isoform abundance at 50 nM after 48 hrs by immunoblot analysis relative to control; assay type: cell-based; outline: as §3
[7] = molecular target: T1, Protein cereblon/Induced myeloid leukemia cell differentiation protein Mcl-1 (Homo sapiens); assay: Protac activity at N-terminal His-tagged human MCL1 expressed in Escherichia coli/Cereblon in human OPM2 cell lysate assessed as ternary complex formation at 500 nM incubated for 4 hrs followed by cell lysate addition after overnight incubation by SDS-PAGE/immunoblot analysis
[8] = molecular target: T2, Induced myeloid leukemia cell differentiation protein Mcl-1; assay: Induction of MCL1 short isoform degradation in CRBN-/- human OPM2 cells assessed as protein abundance at 50 nM after 48 hrs by immunoblot analysis relative to control; assay type: cell-based; outline: as §1
[9] = molecular target: T2, Induced myeloid leukemia cell differentiation protein Mcl-1; assay: Induction of MCL1 short isoform degradation in CRBN-/- human OPM2 cells assessed as protein abundance at 250 nM after 48 hrs by immunoblot analysis relative to control; assay type: cell-based; outline: as §1
OPM-2 [10] = assay: Induction of apoptosis in wild type human OPM2 cells assessed as cleaved caspase-3 at 500 nM after 24 hrs in presence of 1% FBS by immunoblot analysis (reference value: 80%); assay type: functional
[11] = molecular target: T1, Protein cereblon/Induced myeloid leukemia cell differentiation protein Mcl-1 (Homo sapiens); assay: Protac activity at Cereblon/MCL1 short isoform in human MM1S cells assessed as MCL1 short isoform level at 300 nM pre-incubated for 72 hrs followed by cycloheximide addition and measured after 120 mins by immunoblot analysis (reference value: 80%); assay type: cell-based; outline: as §2
[12] = molecular target: T1, Protein cereblon/Induced myeloid leukemia cell differentiation protein Mcl-1 (Homo sapiens); assay: Protac activity at Cereblon/MCL1 in human OPM2 cells assessed as protein abundance at 500 nM after 48 hrs by immunoblot analysis relative to control; assay type: cell-based; outline: as §1
[13] = molecular target: T1, Protein cereblon/Induced myeloid leukemia cell differentiation protein Mcl-1 (Homo sapiens); assay: Protac activity at Cereblon/MCL1 in human OPM2 cells assessed as protein abundance at 1 uM after 48 hrs by immunoblot analysis relative to control; assay type: cell-based; outline: as §1
[14] = molecular target: T2, Induced myeloid leukemia cell differentiation protein Mcl-1; assay: Induction of MCL1 long isoform degradation in CRBN-/- human OPM2 cells assessed as protein abundance at 250 nM after 48 hrs by immunoblot analysis relative to control; assay type: cell-based; outline: as §1
[15] = molecular target: T1, Protein cereblon/Induced myeloid leukemia cell differentiation protein Mcl-1 (Homo sapiens); assay: Protac activity at Cereblon/MCL1 short isoform in human OPM2 cells assessed as MCL1 short isoform level at 300 nM pre-incubated for 72 hrs followed by cycloheximide addition and measured after 30 mins by immunoblot analysis (reference value: 100%); assay type: cell-based
Outline: (§4)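 OPM2 or MM1.S cells were treated for 72 h with compound or DMSO. Cycloheximide was added for the final 30, 60 or 120 min. MCL1 was read by immunoblot and compared with DMSO-treated cells as a normal-turnover reference.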

OPM-2 [16] = assay: Cytotoxicity against CRBN-/- human OPM2 cells assessed as reduction in cell viability at 50 to 10000 nM after 48 hrs by CellTiter-96 Cell Viability Assay; assay type: cell-based; conditions: opm-2, 48 h, 10 µM
[17] = molecular target: T2, Induced myeloid leukemia cell differentiation protein Mcl-1; assay: Induction of MCL1 long isoform degradation in CRBN-/- human OPM2 cells assessed as protein abundance at 500 nM after 48 hrs by immunoblot analysis relative to control; assay type: cell-based; outline: as §1
[18] = molecular target: T1, Protein cereblon/Induced myeloid leukemia cell differentiation protein Mcl-1 (Homo sapiens); assay: Protac activity at Cereblon/MCL1 long isoform in wild type human OPM2 cells at 250 nM after 48 hrs by immunoblot analysis relative to control; assay type: cell-based; outline: as §1
[19] = Half-life in human liver microsome pre-incubated for 10 mins followed by addition of NADPH regenerating system after 5 to 60 mins by LC/MS/MS analysis; assay type: ADME; conditions: liver microsomes
OPM-2 [20] = assay: Induction of apoptosis in wild type human OPM2 cells assessed as cleaved caspase-3 at 100 nM after 24 hrs in presence of 1% FBS by immunoblot analysis (reference value: 91%); assay type: functional
[21] = molecular target: T2, Induced myeloid leukemia cell differentiation protein Mcl-1; assay: Induction of MCL1 short isoform degradation in CRBN-/- human OPM2 cells assessed as protein abundance at 500 nM after 48 hrs by immunoblot analysis relative to control; assay type: cell-based; outline: as §1
[22] = molecular target: T2, Induced myeloid leukemia cell differentiation protein Mcl-1; assay: Induction of MCL1 short isoform degradation in CRBN-/- human OPM2 cells assessed as protein abundance at 100 nM after 48 hrs by immunoblot analysis relative to control; assay type: cell-based; outline: as §1
[23] = molecular target: T1, Protein cereblon/Induced myeloid leukemia cell differentiation protein Mcl-1 (Homo sapiens); assay: Protac activity at Cereblon/MCL1 short isoform in wild type human OPM2 cells assessed as MCL1 short isoform level at 300 nM pre-incubated for 72 hrs followed by cycloheximide addition and measured after 60 mins by immunoblot analysis (reference value: 64%); assay type: cell-based
Outline: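 OPM2 wild-type and OPM2 CRBN-/- cells were treated for 72 h with compound or DMSO, with cycloheximide present for the final 60 or 120 min. MCL1 was detected by immunoblot.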

[24] = molecular target: T1, Protein cereblon/Induced myeloid leukemia cell differentiation protein Mcl-1 (Homo sapiens); assay: Protac activity at Cereblon/MCL1 long isoform in human OPM2 cells assessed as MCL1 long isoform abundance at 500 nM after 24 hrs by immunoblot analysis relative to control; assay type: cell-based
[25] = molecular target: T2, Induced myeloid leukemia cell differentiation protein Mcl-1; assay: Induction of MCL1 short isoform degradation in CRBN-/- human OPM2 cells assessed as protein abundance at 300 nM pre-incubated for 72 hrs followed by cycloheximide addition and measured after 120 mins by immunoblot analysis (reference value: 16%); assay type: cell-based; outline: as §2
[26] = molecular target: T1, Protein cereblon/Induced myeloid leukemia cell differentiation protein Mcl-1 (Homo sapiens); assay: Protac activity at Cereblon/MCL1 short isoform in human MM1S cells assessed as MCL1 short isoform level at 300 nM pre-incubated for 72 hrs followed by cycloheximide addition and measured after 60 mins by immunoblot analysis (reference value: 98%); assay type: cell-based; outline: as §4

T2 sequence (Q07820 whole entry, canonical isoform): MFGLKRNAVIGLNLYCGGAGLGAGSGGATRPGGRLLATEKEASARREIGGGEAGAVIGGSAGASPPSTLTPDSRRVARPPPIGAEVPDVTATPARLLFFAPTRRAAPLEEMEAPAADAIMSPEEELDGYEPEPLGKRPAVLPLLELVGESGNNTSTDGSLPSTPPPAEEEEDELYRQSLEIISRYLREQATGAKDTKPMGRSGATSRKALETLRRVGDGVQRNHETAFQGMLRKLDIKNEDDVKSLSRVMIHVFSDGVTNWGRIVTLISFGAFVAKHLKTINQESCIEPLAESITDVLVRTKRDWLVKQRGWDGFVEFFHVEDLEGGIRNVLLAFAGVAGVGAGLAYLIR
T1 sequence (Q07820 whole entry, looked up, canonical isoform): as the sequence (Q07820 whole entry, canonical isoform) above
T1 sequence (Q96SW2 whole entry, looked up, canonical isoform): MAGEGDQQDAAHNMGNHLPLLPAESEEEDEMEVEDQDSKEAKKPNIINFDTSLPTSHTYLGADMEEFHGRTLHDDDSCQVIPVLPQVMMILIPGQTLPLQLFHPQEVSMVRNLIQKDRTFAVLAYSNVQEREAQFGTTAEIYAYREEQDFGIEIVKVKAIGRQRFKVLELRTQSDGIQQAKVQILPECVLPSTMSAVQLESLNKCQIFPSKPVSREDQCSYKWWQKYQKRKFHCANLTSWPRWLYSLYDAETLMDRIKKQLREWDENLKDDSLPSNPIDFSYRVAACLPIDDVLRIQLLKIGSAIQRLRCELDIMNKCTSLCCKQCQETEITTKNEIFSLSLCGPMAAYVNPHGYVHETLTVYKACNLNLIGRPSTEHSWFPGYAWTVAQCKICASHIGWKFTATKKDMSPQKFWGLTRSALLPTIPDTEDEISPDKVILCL

Activity [1]: 63% | Activity [2]: 39% | Activity [3]: 64% | Activity [4]: 74% | Activity [5]: 53% | Activity [6]: 79% | Activity [7]: Active | Activity [8]: 100% | Activity [9]: 97% | Activity [11]: 34% | Activity [12]: 58% | Activity [13]: 110% | Activity [14]: 85% | Activity [15]: 34% | Activity [17]: 100% | Activity [18]: 70% | half-life [19]: 20.6 min | Activity [21]: 100% | Activity [22]: 100% | Activity [23]: 14% | Activity [24]: 55% | Activity [25]: 25% | Activity [26]: 31%
SMILES: Cc1nn(C)c(COc2ccc(N3CCN(S(=O)(=O)N(C)C)CC3)cc2)c1-c1cccc2c(CCCOc3cccc4ccccc34)c(C(=O)O)n(CCN3CCN(C(=O)COc4cccc5c4C(=O)N(C4CCC(=O)NC4=O)C5=O)CC3)c12 (stereo unspecified)
Activity (OPM-2 [10]): 326% | Activity (OPM-2 [16]): Toxic | Activity (OPM-2 [20]): 143%

Source: ChEMBL document CHEMBL4396889, “From Inhibition to Degradation: Targeting the Antiapoptotic Protein Myeloid Cell Leukemia 1 (MCL1)” (J Med Chem, 2019)
